Assay results taken from PMC3778256 (Epilepsy research, 2012).

Tests used:
[1] = Radio-HPLC analysis of radiolabelled metabolites in rat plasma and brain; settings: 40 min after injection
[2] = test system: P-glycoprotein (Pgp) at the blood-brain barrier
[3] = test system: multidrug resistance proteins (MRPs) at the murine BBB; settings: wild-type mice, MK571 20 mg/kg iv 30 min before scan
[4] = biological target: multidrug resistance proteins (MRPs) at the murine BBB (Mus musculus, UniProt O35379); settings: single 60-min PET scans, n = 4 each
[5] = Plasma protein binding by ultrafiltration; assay type: in vitro ADME; settings: rat plasma, n = 3
[6] = test system: P-glycoprotein (Pgp) at the blood-brain barrier; test: Paired small-animal PET scans in rats before and after tariquidar
murine Mdr1a (Pgp) = murine Mdr1a (Pgp) (Mus musculus, UniProt P21447); test: Concentration equilibrium transport assay in LLC-Mdr1a cells; assay type: cell-based; settings: 50 μM both chambers, 6 h, with/without tariquidar 0.5 μM
human MDR1 (Pgp) [7] = biological target: T1, human MDR1 (Pgp) (Homo sapiens, UniProt P08183); test: Concentration equilibrium transport assay in LLC-MDR1 cells; assay type: cell-based; settings: 50 μM both chambers, 6 h, with/without tariquidar 0.5 μM
human MRP1 = human MRP1 (Homo sapiens, UniProt P33527); test: Concentration equilibrium transport assay in LLC-MRP1 cells; assay type: cell-based; settings: 50 μM both chambers, 6 h, with/without MK571 50 μM
Outline: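 LLC-PK1 transfected with MRP1, ≤13 passages, seeded at 0.3 × 10^6 cells/cm2 on polyester filters; assayed 5–7 days post-confluence in Opti-MEM after 1 h pre-incubation ± MK571 50 µM. Test compound 50 µM in both chambers; both sampled at 60, 120, 240, 360 min; 37°C, 5% CO2, 50 rpm; triplicate. Integrity: TEER, [14C]mannitol; calcein-AM 1 µM positive control.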

human MDR1 (Pgp) [8] = biological target: T1, human MDR1 (Pgp); settings: tariquidar 0.5 μM; ref Luna-Tortós et al. 2008; cited from earlier work
[9] = test system: P-glycoprotein (Pgp) at the blood-brain barrier; settings: naïve rats, 15 mg/kg; ref Kuntner et al. 2010; cited from earlier work

T1 sequence (P08183 whole entry): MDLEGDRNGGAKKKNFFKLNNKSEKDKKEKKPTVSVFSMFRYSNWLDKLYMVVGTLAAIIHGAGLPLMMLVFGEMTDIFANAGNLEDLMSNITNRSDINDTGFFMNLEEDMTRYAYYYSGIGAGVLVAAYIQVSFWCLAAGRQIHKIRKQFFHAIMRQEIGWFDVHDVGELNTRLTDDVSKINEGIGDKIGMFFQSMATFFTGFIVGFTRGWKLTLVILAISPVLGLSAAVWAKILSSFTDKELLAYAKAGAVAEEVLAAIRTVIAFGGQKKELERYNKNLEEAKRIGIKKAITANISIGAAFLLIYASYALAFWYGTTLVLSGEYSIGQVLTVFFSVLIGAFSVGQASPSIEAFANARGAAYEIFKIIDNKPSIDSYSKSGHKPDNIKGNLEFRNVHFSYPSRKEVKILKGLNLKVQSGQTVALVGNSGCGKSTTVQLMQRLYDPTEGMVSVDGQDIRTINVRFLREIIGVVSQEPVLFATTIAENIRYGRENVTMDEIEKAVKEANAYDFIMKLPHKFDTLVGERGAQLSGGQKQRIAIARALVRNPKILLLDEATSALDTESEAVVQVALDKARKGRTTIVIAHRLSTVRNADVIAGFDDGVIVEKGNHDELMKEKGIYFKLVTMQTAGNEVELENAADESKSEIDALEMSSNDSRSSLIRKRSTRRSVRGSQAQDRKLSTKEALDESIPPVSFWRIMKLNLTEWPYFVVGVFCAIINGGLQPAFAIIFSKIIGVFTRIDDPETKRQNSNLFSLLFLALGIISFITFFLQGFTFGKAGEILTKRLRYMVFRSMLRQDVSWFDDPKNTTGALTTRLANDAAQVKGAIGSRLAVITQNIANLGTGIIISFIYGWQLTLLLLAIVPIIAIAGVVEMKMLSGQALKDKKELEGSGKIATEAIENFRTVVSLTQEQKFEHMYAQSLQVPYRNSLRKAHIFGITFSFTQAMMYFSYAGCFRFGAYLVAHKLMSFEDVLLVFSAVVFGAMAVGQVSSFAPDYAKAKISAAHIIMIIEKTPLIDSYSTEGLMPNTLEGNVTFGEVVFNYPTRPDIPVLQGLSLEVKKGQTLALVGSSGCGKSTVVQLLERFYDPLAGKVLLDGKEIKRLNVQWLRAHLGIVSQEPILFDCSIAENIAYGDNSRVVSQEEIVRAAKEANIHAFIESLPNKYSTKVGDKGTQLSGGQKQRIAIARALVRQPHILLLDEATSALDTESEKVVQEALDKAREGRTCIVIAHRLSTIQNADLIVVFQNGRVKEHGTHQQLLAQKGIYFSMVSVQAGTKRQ
multidrug resistance proteins (MRPs) at the murine BBB (Mus musculus, UniProt O35379), sequence (O35379 whole entry): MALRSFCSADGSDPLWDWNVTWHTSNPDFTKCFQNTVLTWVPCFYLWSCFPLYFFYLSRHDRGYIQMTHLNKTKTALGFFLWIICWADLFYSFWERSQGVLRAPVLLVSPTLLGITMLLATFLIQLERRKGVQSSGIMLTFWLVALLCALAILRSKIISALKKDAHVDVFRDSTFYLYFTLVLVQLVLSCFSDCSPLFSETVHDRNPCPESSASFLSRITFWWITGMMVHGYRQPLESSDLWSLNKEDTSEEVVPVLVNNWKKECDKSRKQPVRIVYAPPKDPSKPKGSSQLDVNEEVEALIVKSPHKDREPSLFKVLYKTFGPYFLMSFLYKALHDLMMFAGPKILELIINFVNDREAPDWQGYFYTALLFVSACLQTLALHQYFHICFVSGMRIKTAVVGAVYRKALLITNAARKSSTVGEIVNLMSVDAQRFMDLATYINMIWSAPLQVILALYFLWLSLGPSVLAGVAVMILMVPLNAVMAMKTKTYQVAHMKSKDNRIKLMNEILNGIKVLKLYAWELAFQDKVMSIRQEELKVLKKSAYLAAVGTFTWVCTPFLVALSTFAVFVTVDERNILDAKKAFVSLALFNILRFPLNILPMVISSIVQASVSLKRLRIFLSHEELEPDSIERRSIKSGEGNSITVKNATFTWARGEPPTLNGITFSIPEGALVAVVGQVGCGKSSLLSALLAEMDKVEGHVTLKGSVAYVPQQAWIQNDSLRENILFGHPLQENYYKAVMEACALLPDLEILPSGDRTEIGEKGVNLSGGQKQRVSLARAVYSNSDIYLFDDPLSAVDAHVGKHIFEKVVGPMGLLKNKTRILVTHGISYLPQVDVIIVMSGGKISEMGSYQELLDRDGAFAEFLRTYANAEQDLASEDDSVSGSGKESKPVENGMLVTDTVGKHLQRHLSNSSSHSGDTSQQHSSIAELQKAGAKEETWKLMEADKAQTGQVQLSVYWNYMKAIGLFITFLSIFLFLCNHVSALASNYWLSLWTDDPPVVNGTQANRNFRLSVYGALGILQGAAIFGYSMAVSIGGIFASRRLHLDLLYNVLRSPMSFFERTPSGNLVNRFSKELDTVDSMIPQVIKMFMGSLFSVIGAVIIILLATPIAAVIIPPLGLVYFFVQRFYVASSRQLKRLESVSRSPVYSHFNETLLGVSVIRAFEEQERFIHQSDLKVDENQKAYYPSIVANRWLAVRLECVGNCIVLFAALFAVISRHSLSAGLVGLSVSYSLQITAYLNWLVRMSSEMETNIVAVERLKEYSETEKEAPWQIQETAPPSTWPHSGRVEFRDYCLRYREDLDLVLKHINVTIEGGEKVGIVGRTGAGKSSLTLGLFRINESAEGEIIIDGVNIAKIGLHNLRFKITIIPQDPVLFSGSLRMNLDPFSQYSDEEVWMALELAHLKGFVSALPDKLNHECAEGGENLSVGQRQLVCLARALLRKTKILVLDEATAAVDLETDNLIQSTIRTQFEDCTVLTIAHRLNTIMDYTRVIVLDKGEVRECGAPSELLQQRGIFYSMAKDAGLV
murine Mdr1a (Pgp), sequence (P21447 whole entry): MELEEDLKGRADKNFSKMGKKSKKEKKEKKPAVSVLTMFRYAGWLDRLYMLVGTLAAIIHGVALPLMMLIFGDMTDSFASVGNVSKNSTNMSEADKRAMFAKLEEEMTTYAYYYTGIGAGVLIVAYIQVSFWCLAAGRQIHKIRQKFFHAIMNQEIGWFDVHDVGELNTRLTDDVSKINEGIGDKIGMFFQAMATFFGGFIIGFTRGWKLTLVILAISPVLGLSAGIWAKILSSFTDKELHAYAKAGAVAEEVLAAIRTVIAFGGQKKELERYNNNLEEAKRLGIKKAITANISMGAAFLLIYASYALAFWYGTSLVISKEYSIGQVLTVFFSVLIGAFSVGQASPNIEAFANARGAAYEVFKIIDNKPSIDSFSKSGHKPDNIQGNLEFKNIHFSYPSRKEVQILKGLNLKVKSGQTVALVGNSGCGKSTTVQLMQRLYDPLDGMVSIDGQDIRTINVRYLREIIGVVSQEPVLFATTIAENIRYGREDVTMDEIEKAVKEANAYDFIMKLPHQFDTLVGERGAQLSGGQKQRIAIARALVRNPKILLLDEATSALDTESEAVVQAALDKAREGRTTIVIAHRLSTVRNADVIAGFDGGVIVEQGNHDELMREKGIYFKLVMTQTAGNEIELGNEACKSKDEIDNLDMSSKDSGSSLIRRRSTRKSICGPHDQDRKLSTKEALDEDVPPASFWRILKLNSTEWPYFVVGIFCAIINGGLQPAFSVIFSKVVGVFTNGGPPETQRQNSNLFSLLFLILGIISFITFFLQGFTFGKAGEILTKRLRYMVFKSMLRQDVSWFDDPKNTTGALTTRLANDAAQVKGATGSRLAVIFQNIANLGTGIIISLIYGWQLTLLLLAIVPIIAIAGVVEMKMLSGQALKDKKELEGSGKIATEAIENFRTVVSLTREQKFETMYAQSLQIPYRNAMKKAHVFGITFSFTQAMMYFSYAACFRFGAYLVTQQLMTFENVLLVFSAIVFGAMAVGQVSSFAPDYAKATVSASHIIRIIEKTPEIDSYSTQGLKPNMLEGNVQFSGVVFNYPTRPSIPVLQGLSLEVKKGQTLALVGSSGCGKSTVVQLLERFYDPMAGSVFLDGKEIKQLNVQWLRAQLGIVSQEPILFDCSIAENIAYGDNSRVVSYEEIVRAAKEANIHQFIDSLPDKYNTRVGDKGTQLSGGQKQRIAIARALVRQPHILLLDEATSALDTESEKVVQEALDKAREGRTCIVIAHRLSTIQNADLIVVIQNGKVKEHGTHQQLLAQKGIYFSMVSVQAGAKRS

CCC1(c2ccccc2)C(=O)NC(=O)N([11CH3])C1=O (centres unmarked) [[^11C]mephobarbital]
total activity in brain in the form of unchanged parent ([1]; rat brain tissue extracts, n = 5): 96±6%
total activity in plasma as unchanged parent ([1]; rat plasma): > 85%
Blood activity concentrations (SUV), comparison of groups and scans ([2]; 25 and 60 min, wild-type and Mdr1a/b(-/-) mice, scan 1 and 2, three comparisons excepted (p < 0.05)): similar
Brain AUC0-60, wild-type versus Mdr1a/b(-/-) mice ([2]; scan 1 and scan 2, respectively, n = 3 each): not significantly different
Brain AUC0-60, scan 2 relative to scan 1 ([2]; wild-type mice, tariquidar 15 mg/kg, p = 0.013): significantly decreased
Brain uptake, untreated versus MK571 pretreated mice [3]: did neither differ
Brain uptake, wild-type versus Mrp1(-/-) mice [4]: did neither differ
fraction unbound in plasma [5]: 0.21±0.05
Peak brain activity uptake (SUV) ([6]; scan 1 (before tariquidar), about 1 min after iv injection, n = 3): 3.1±0.2 SUV
brain-to-blood AUC0-60 ratio ([6]; scan 1 (before tariquidar), n = 3): 2.0±0.5
brain-to-blood AUC0-60 ratio in scan 1 as compared to (R)-[11C]verapamil ([6]; scan 1, Supplementary Fig. S1): two times higher
brain-to-blood AUC0-60 ratio ([6]; scan 2 (after tariquidar 15 mg/kg iv), n = 3): 2.4±0.3

CCC1(c2ccccc2)C(=O)NC(=O)N(C)C1=O (centres unmarked) [mephobarbital, methylphenobarbital]
basolateral-to-apical transport by murine Mdr1a (murine Mdr1a (Pgp)): lack of active transport
basolateral-to-apical transport by human MDR1 (human MDR1 (Pgp) [7]): lack of active transport
basolateral-to-apical transport by human MRP1 (human MRP1): lack of active transport

CCC1(c2ccccc2)C(=O)NC(=O)NC1=O [phenobarbital]
inhibition of MDR1 transport by tariquidar (human MDR1 (Pgp) [8]): 54%

COc1cc2c(cc1OC)CN(CCc1ccc(NC(=O)c3cc(OC)c(OC)cc3NC(=O)c3cnc4ccccc4c3)cc1)CC2 [tariquidar]
inhibition of Pgp at the BBB [9]: completely inhibit Pgp
